Data taken from PMC4893941 (Journal of medicinal chemistry, 2016).

What was measured:
[1] = Octanol–water partition coefficients; assay type: physicochemical; conditions: 1-octanol/water partition, UV–vis absorbance
Method in brief: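 Octanol and water were mutually presaturated. A 64 μM stock of test compound in water-saturated octanol was vortexed 10 min with water. After phase separation, the octanol layer was diluted and its UV–vis absorbance read. log P was calculated from octanol absorbance before versus after partitioning and the water/octanol phase volumes.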

human glioma T98G cells = assay: Time-dependent cellular uptake; assay type: cell-based; conditions: 10 μM; for cellular uptake after 24 h, fold higher than 7: relative to BODIPY 7
Method in brief: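 T98G glioma cells were seeded at 15 000/well in EMEM with 10% FBS and grown 24 h. They were then exposed to 10 μM test compound for 0, 1, 2, 4, 8 or 24 h, PBS-washed and lysed in 0.25% Triton X-100/PBS. Fluorescence at 485/590 nm was read against compound standard curves (0.3125–10 μM). Cell number came from a CyQuant cell standard curve, and uptake was expressed as nM per cell.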

[2] = system: human hCMEC/D3 brain endothelial cell monolayers; assay: BBB permeability across hCMEC/D3 cell monolayers; assay type: in vitro ADME; conditions: hCMEC/D3 monolayer; for Pe (permeability coefficient): 50 μM in transport buffer, 0–45 min
Method in brief: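 hCMEC/D3 cells were grown 48 h on 0.4 μm PET Transwell inserts in EBM-2 with 5% FBS, hydrocortisone, ascorbate, lipid concentrate, HEPES and bFGF. Monolayers were checked by microscopy. Test compound or lucifer yellow (50 μM) in HBSS/HEPES/pyruvate transport buffer was added to the upper chamber at 37 °C. Inserts were moved to fresh buffer at 10 and 25 min, and the lower chamber was sampled at 10, 25 and 45 min. Fluorescence was read at 485/590 nm (compound) or 425/538 nm (LY) against standard curves. Pe came from clearance-slope fits, cell inserts minus cell-free inserts, in triplicate.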

Substance: 8-(1,2-Carboranyl-1-thio)-1,3-dimethyl-BODIPY [2b]
- log P [1]: 1.69
- cellular uptake at 24 h (human glioma T98G cells): 0.36 ± 0.03 nM/cell
- cellular uptake after 24 h, fold higher than 7 (human glioma T98G cells): 106 fold
- Pe (permeability coefficient) [2]: 6.0 ± 1.0 × 10^−5 cm/s

Substance: 8-(1,2-Carboranyl-1-thio)-2-ethyl-1,3,6,7-tetramethyl-BODIPY [5b]
- log P [1]: 1.95
- cellular uptake at 24 h (human glioma T98G cells): 1.5 ± 0.05 nM/cell
- cellular uptake after 24 h, fold higher than 7 (human glioma T98G cells): about 436 fold
- Pe (permeability coefficient) [2]: 2.6 ± 0.9 × 10^−5 cm/s

Substance: 8-(1,2-Carboranyl-1-thio)-3-chloro-2-ethyl-1,3,6,7-tetramethyl-BODIPY [6b]
- log P [1]: 1.93
- cellular uptake at 24 h (human glioma T98G cells): 0.46 ± 0.06 nM/cell
- cellular uptake after 24 h, fold higher than 7 (human glioma T98G cells): 135 fold
- Pe (permeability coefficient) [2]: 5.4 ± 0.6 × 10^−5 cm/s

Substance: 8-(1,2-Carboranyl-1-thio)-BODIPY [1b]
- log P [1]: 1.50
- cellular uptake at 24 h (human glioma T98G cells): 0.23 ± 0.05 nM/cell
- cellular uptake after 24 h, fold higher than 7 (human glioma T98G cells): 67 fold
- Pe (permeability coefficient) [2]: 16.4 ± 3.3 × 10^−5 cm/s
- Pe relative to LY ([2]; relative to lucifer yellow): 7 fold

Substance: 8-[4-(2-Methyl-1,2-carboranyl)methylphenyl]-BODIPY [compound 4]
- log P [1]: 2.11
- cellular uptake at 24 h (human glioma T98G cells): 0.41 ± 0.03 nM/cell
- cellular uptake after 24 h, fold higher than 7 (human glioma T98G cells): 118 fold

Substance: lucifer yellow [LY, reference compound]
- Pe (permeability coefficient) [2]: 2.2 ± 0.8 × 10^−5 cm/s
